# Test results: ChEMBL document CHEMBL2385053, “Novel isoquinoline derivatives as antimicrobial agents” (2013)
# How the values were obtained:
# Escherichia coli [1] = assay: Bactericidal activity against Escherichia coli CECT 100 at 0.2 mg/disk after 24 hrs by paper disk-agar diffusion method; assay type: functional
# In short: (§1)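 Each bacterial strain was taken from a 24-h culture on solid medium, reactivated in Nutrient Broth, and grown a further 24 h at 28 or 37 °C depending on the strain. 1 mL of suspension was mixed with 15 mL Plate Count Agar. Four 0.5 cm paper disks (0.2 mg/disk) were placed on the set agar. Controls were vehicle-only disks and tetracycline. Plates were incubated 24 h, dark, 28 or 37 °C. The inhibition zone was read in mm as the mean ± SE of three independent experiments.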
# [2] = system: Pectobacterium carotovorum; assay: Bactericidal activity against Erwinia carotovora CECT 225 at 0.2 mg/disk after 24 hrs by paper disk-agar diffusion method; assay type: functional; in short: as §1
# Escherichia coli [3] = assay: Bactericidal activity against Escherichia coli CECT 405 at 0.2 mg/disk after 24 hrs by paper disk-agar diffusion method; assay type: functional; in short: as §1
# Salmonella typhi [4] = assay: Bactericidal activity against Salmonella typhi CECT 409 at 0.2 mg/disk after 24 hrs by paper disk-agar diffusion method; assay type: functional, Salmonella enterica subsp. enterica serovar Typhi
# In short: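 Paper disk-agar diffusion, run in triplicate. 24-h culture reactivated in nutrient broth and grown a further 24 h at 28 or 37 °C by species. 1 mL suspension mixed into 15 mL plate count agar. Four 0.5 cm disks placed per plate, incubated 24 h in the dark. Inhibition zone (mm) reported as mean ± SE of three independent experiments; vehicle disks as negative control.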
# Enterococcus faecalis = assay: Bactericidal activity against Enterococcus faecalis CECT 481 at 0.2 mg/disk after 24 hrs by paper disk-agar diffusion method; assay type: functional; in short: as §1
# Staphylococcus aureus = assay: Bactericidal activity against Staphylococcus aureus CECT 86 at 0.2 mg/disk after 24 hrs by paper disk-agar diffusion method; assay type: functional; in short: as §1
# Bacillus cereus = assay: Bactericidal activity against Bacillus cereus CECT 148 at 0.2 mg/disk after 24 hrs by paper disk-agar diffusion method; assay type: functional; in short: as §1
# Aspergillus parasiticus = assay: Fungicidal activity against Aspergillus parasiticus CECT 2681 at 0.2 mg/disk after 72 hrs by paper disk-agar diffusion method; assay type: functional
# In short: (§2)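 Fungi were grown on potato dextrose agar (PDA) for 7 days at 28 °C. Conidia were suspended to ~10⁶/mL in 0.05% Tween 80 in sterile water, and 1 mL was mixed into 15 mL PDA. Four 0.5 cm paper disks (0.2 mg/disk) were placed on the set agar. Controls were vehicle-only disks and benomyl at species-dependent doses. The inhibition zone was read in mm at 72 h as the mean ± SE of three independent experiments.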
# [5] = system: Phytophthora citrophthora; assay: Fungicidal activity against Phytophthora citrophthora CECT 2353 at 0.2 mg/disk after 72 hrs by paper disk-agar diffusion method; assay type: functional; in short: as §2
# Trichoderma viride = assay: Fungicidal activity against Trichoderma viride CECT 2423 at 0.2 mg/disk after 72 hrs by paper disk-agar diffusion method; assay type: functional; in short: as §2
# Geotrichum candidum = assay: Fungicidal activity against Geotrichum candidum CCM 245 at 0.2 mg/disk after 72 hrs by paper disk-agar diffusion method; assay type: functional; in short: as §2
# Fusarium culmorum = assay: Fungicidal activity against Fusarium culmorum CCM 172 at 0.2 mg/disk after 72 hrs by paper disk-agar diffusion method; assay type: functional; in short: as §2
# Escherichia coli [6] = assay: Bactericidal activity against Escherichia coli CECT 405 at 0.2 mg/disk after 24 hrs by paper disk-agar diffusion method relative to control; assay type: functional
# Salmonella typhi [7] = assay: Bactericidal activity against Salmonella typhi CECT 409 at 0.2 mg/disk after 24 hrs by paper disk-agar diffusion method relative to control; assay type: functional, Salmonella enterica subsp. enterica serovar Typhi
SMILES,inhibition zone (IZ) (Escherichia coli [1]) [mm],inhibition zone (IZ) [2] [mm],inhibition zone (IZ) (Escherichia coli [3]) [mm],inhibition zone (IZ) (Salmonella typhi [4]) [mm],inhibition zone (IZ) (Enterococcus faecalis) [mm],inhibition zone (IZ) (Staphylococcus aureus) [mm],inhibition zone (IZ) (Bacillus cereus) [mm],inhibition zone (IZ) (Aspergillus parasiticus) [mm],inhibition zone (IZ) [5] [mm],inhibition zone (IZ) (Trichoderma viride) [mm],inhibition zone (IZ) (Geotrichum candidum) [mm],inhibition zone (IZ) (Fusarium culmorum) [mm],Activity (Escherichia coli [6]) [%],Activity (Salmonella typhi [7]) [%]
CN(C)[C@@H]1C(O)=C(C(N)=O)C(=O)[C@@]2(O)C(O)=C3C(=O)c4c(O)cccc4[C@@](C)(O)[C@H]3C[C@@H]12 [TETRACYCLINE],25.67,34.67,25.67,24.33,31.17,27,23.33,,,,,,,
COC(=O)CCCCC1c2cc(OC)c(OC)cc2CCN1C (configuration not stated),5.83,0,0,0,0,5.5,6.33,,,,,,,
CCCCC1=[N+](C)CCc2cc(OC)c(OC)cc21,0,7,7,6.75,7,7,7,,,,,,,
COc1cc2c(cc1OC)C(CCCCCOC(=O)c1ccccc1)N(C)CC2 (configuration not stated),11,12.17,9.83,9.67,9.83,10.67,10.83,0,0,7.25,6.75,7,,
COc1cc2c(cc1OC)C(CCCCCOC(=O)NCCc1ccc(F)cc1)N(C)CC2 (configuration not stated),11.33,11.67,16,14.83,15,15.33,11.33,0,0,0,7.67,0,62,61
COc1ccc(CCC(=O)OCCCCCC2c3cc(OC)c(OC)cc3CCN2C)cc1 (configuration not stated),7,11.33,7.33,8,7,7.83,8.5,0,0,6,5.75,6.5,,
CCCCC1c2cc(OC)c(OC)cc2CCN1C (configuration not stated),0,6,6,6.25,7,6,6,0,0,0,0,5.5,,
COc1ccc(CCNC(=O)OCCCCCC2c3cc(OC)c(OC)cc3CCN2C)cc1 (configuration not stated),10.67,17,13.33,,11,9,12,0,0,0,7,0,,
COC(=O)CCCCC1=[N+](C)CCc2cc(OC)c(OC)cc21,0,5.5,0,0,0,0,6.33,,,,,,,
COc1cc2c(cc1OC)C(CCCCCOC(=O)NCCc1ccc(Cl)cc1)N(C)CC2 (configuration not stated),12.33,18.33,17.67,,17,16.33,14.67,0,6.25,7,10,15,75,75
COc1cc2c(cc1OC)C(CCCCCOC(=O)c1ccc(Cl)cc1)N(C)CC2 (configuration not stated),13.67,12.67,11.5,,11.67,12.67,13,0,10.33,9,12.33,6.67,,
COc1cc2c(cc1OC)C(CCCCCOC(=O)CCc1ccccc1)N(C)CC2 (configuration not stated),11.33,10.67,8.67,,8.67,9.67,10.33,0,6.67,8,7.83,6.33,,
COc1cc2c(cc1OC)C(CCCCCOC(=O)NCCc1ccccc1)N(C)CC2 (configuration not stated),10.67,11,14,13.5,13.67,14,10.17,0,0,0,7.67,0,,
COc1ccc(C(=O)OCCCCCC2c3cc(OC)c(OC)cc3CCN2C)cc1 (configuration not stated),10.83,10.33,11.33,,11.33,11.33,10.33,0,0,5.5,7.33,5.5,,
COc1cc2c(cc1OC)C(CCCCCOC(=O)c1ccc(F)cc1)N(C)CC2 (configuration not stated),14,13.5,13.67,14.83,13.67,13.67,13,0,0,7,7,8,,61
COc1cc2c(cc1OC)C(CCCCCOC(=O)CCc1ccc(Cl)cc1)N(C)CC2 (configuration not stated),8.67,11,9.17,8.17,8.33,8.67,11,0,8.5,9,8.5,9.5,,
